Assay results of several laboratories.
Protocols differ between the studies behind these lines.
Target: BDNF/NT-3 growth factors receptor (NTRK2, Homo sapiens, UniProt Q16620)

SMILES | effect on | mode | method | concentration | quantity | value
CC(C)(C)c1nc(-c2cccc(NS(=O)(=O)c3c(F)cccc3F)c2F)c(-c2ccnc(N)n2)s1 | enzyme activity | inhibitor | radiometric | 1 µM | remaining activity | 100%
Cc1cnc(NC2CCOCC2)nc1-n1cnc(C(=O)NC(CN)c2cc(F)cc(Cl)c2)c1 (centres unmarked) | enzyme activity | inhibitor | radiometric | 1 µM | remaining activity | 110%
CCN(CC)CCNC(=O)c1c(C)[nH]c(/C=C2\C(=O)Nc3ccc(F)cc32)c1C | cell-free assay |  |  | 10 µM | inhibition | 100%
Cc1ccc(C(=O)Nc2ccc(CN3CCN(C)CC3)c(C(F)(F)F)c2)cc1C#Cc1cnc2cccnn12 | cell-free assay |  |  | 23.5 nM | remaining signal | 2.3%
O=C(Nc1ccc(C(F)(F)F)cc1)Nc1cccc(C(=O)Nc2ccc3[nH]ncc3c2)c1 | enzyme activity | inhibitor | FRET | 1 µM | inhibition | 14%
O=C(Nc1cnn(-c2csc(C(=O)NC3COC3)c2)c1)Nc1ccccc1Cl | enzyme activity | inhibitor |  | 5 µM | remaining activity | 84.2%
Nc1cnc(N2CCc3cc(S(=O)(=O)Nc4c(F)cc(Cl)cc4F)cc(N4CCCC4=O)c32)nc1 | cell-free assay |  | competition with immobilised ligand | 1 µM | remaining binding | 100%
O=C(Nc1ccc(C(F)(F)F)cc1)Nc1cccc(C(=O)Nc2ccc3[nH]nc(-c4ccccc4)c3c2)c1 | enzyme activity | inhibitor | FRET | 1 µM | inhibition | 14.7%
CNC(=O)c1cc(Oc2ccc(NC(=O)Nc3ccc(Cl)c(C(F)(F)F)c3)cc2)ccn1 | cell-free assay |  |  | 10 µM | inhibition | 99%
Cc1cc(C)c(-n2ccn3nc(-c4cccnc4)cc23)cc1NC(=O)c1cc(C#N)cc(S(F)(F)(F)(F)F)c1 | cell-free assay |  | competition with immobilised ligand | 0.1 µM | remaining binding | 54.8%
Cc1ccc(Nc2nccc(N(C)c3ccc4c(C)n(C)nc4c3)n2)cc1S(N)(=O)=O | cell-free assay |  |  | 0.5 µM | remaining signal | 91.5%
CN1CCN(CC(=O)Nc2cccc(C(=O)Nc3ccc4[nH]ncc4c3)c2)CC1 | enzyme activity | inhibitor | FRET | 1 µM | inhibition | 13.3%
CCCOc1ccc(OC)c(F)c1C(=O)c1ccc(C(=O)N[C@@H]2CNC[C@H]2NC(=O)c2ccc3[nH]ncc3c2)cc1 | enzyme activity | inhibitor |  | 10 µM | remaining activity | 71%
CC(C)(O)[C@H]1CC[C@H](Nc2ccc3ncc(-c4cccc(C(F)(F)F)c4)n3n2)CC1 | enzyme activity | inhibitor |  | 1 µM | remaining activity | 7.07%
O=C(Nc1cnn2ccc(N3CCC[C@@H]3c3cc(F)ccc3F)nc12)N1CC[C@H](O)C1 | enzyme activity | inhibitor | FRET | 1 µM | inhibition | 100%
Cc1c(NC(=O)c2cc(C(N)=O)nc3cc(F)ccc23)c(C(F)(F)F)nn1Cc1ccc(C(C)(C)C)cc1 | cell-free assay |  | competition with immobilised ligand | 1 µM | remaining binding | 100%
O=C(Nc1ccc2[nH]ncc2c1)c1cccc(NC(=S)Nc2ccc(C(F)(F)F)cc2)c1 | enzyme activity | inhibitor | FRET | 1 µM | inhibition | 19.6%
Cc1ccc(NC(=O)c2ccc(CN3CCN(C)CC3)cc2)cc1Nc1nc(-c2cccnc2)cs1 | cell-free assay |  |  | 0.5 µM | remaining signal | 101%
C[C@H](c1ccc(F)cc1)N(Cc1cccc(C(=O)O)c1)C(=O)c1cnc2ccccc2c1 | cell-free assay |  | competition with immobilised ligand | 1 µM | remaining binding | 100%
O=C(Nc1ccc(I)cc1)Nc1cccc(C(=O)Nc2ccc3[nH]ncc3c2)c1 | enzyme activity | inhibitor | FRET | 1 µM | inhibition | 15.9%
O=C1CCc2cc(Nc3cc(OC4CCOCC4)c([N+](=O)[O-])cc3Cl)ccc2N1 | cell-free assay |  | competition with immobilised ligand | 1 µM | remaining binding | 100%
O=C1Nc2ccc(Cl)cc2C1=Cc1cc(Cl)c(O)c(Cl)c1 | cell-free assay |  |  | 0.5 µM | remaining signal | 61.1%
O=C(Nc1ccc2[nH]ncc2c1)c1cccc(NC(=S)Nc2cc(C(F)(F)F)cc(C(F)(F)F)c2)c1 | enzyme activity | inhibitor | FRET | 1 µM | inhibition | 11.2%
Cc1nccc(COC(=O)N2C[C@@H]3[C@@H](CNC(=O)c4ccc5[nH]nnc5c4)[C@@H]3C2)n1 | cell-free assay |  | competition with immobilised ligand | 1 µM | remaining binding | 100%
Nc1ncnc2occ(-c3ccc(NC(=O)Nc4cc(C(F)(F)F)ccc4F)cc3)c12 | cell-free assay |  |  | 20 µM | remaining signal | 1.4%
C[C@@H]1CN(c2cc(-c3n[nH]c4ccc(OC5(C)CC5)cc34)ncn2)C[C@H](C)O1 | cell-free assay |  | competition with immobilised ligand | 0.1 µM | remaining binding | 67%
COc1cc2c(N3CCN(C(=O)Nc4ccc(OC(C)C)cc4)CC3)ncnc2cc1OCCCN1CCCCC1 | cell-free assay |  |  | 0.5 µM | remaining signal | 81.7%
CNC(=O)Nc1ccc2c(c1)[C@@]1(CC2)OC(=O)N(CC(=O)N(Cc2ccc(F)cc2)[C@@H](C)C(F)(F)F)C1=O | cell-free assay |  | competition with immobilised ligand | 1 µM | remaining binding | 89%
O=C(Nc1ccccc1)Nc1cccc(C(=O)Nc2ccc3[nH]ncc3c2)c1 | enzyme activity | inhibitor | FRET | 1 µM | inhibition | 12.3%
